Assay results: ChEMBL document CHEMBL1121929, “[(3-aryl-1,2-benzisoxazol-6-yl)oxy]acetic acids. A new diuretic series” (1982)

What was measured:
Mus musculus [1] = test: The diuretic activity was measured after oral administration in saline loaded mice at 64 mg/kg after 5 hr; format: functional, Urine
In short: (§1)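 Mice were dosed orally with drug in 1% saline at 10 mL/kg, at 4 or 64 mg/kg, alongside a vehicle control. There were 10 mice per group, housed 5 per metabolic cage. Pooled urine was analysed for sodium by flame photometry and expressed as mean mequiv/kg/5 h.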

Canis familiaris [2] = test: Diuretic activity was measured after oral administration in conscious water loaded dogs at 20 mg/kg after 1 hr; format: functional, Canis lupus familiaris, Urine
In short: (§2)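 Male mongrel dogs (20–25 kg) were given 20 mL/kg tap water by gavage about 15 h before drug, with water ad libitum overnight. On the test day they received 4 mL/kg tap water hourly for 7 h, and the bladder was emptied at each interval. Drug was gavaged in the 4 mL/kg water load after the third urine sample, with Tween 80 added when it was poorly soluble. Urinary Na+ was measured by flame photometry as the mean excretory rate (μequiv/kg) per interval per animal. Each dog was its own control, using the hour before dosing.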

Mus musculus [3] = test: The diuretic activity was measured after oral administration in saline loaded mice at 4 mg/kg after 5 hr; format: functional, Urine; in short: as §1
Canis familiaris [4] = test: The diuretic activity of compound was measured after oral administration in conscious water loaded dogs at 5 mg/kg after 5h; Micro equiv of Na+/kg; format: functional, Canis lupus familiaris, Urine; in short: as §2
Canis familiaris [5] = test: The diuretic activity of compound was measured after oral administration in conscious water loaded dogs at 5 mg/kg after 4 hr; Micro equiv of Na+/kg; format: functional, Canis lupus familiaris, Urine; in short: as §2
Canis familiaris [6] = test: The diuretic activity of compound was measured after oral administration in conscious water loaded dogs at 5 mg/kg after 6 h; Micro equiv of Na+/kg; format: functional, Canis lupus familiaris, Urine; in short: as §2
Canis familiaris [7] = test: The diuretic activity of compound was measured after oral administration in conscious water loaded dogs at 5 mg/kg after 1 hr; Micro equiv of Na+/kg; format: functional, Canis lupus familiaris, Urine; in short: as §2
Canis familiaris [8] = test: The diuretic activity of compound was measured after oral administration in conscious water loaded dogs at 5 mg/kg after 3 hr; Micro equiv of Na+/kg; format: functional, Canis lupus familiaris, Urine; in short: as §2
Canis familiaris [9] = test: The diuretic activity of compound was measured after oral administration in conscious water loaded dogs at 5 mg/kg after 2 hr; Micro equiv of Na+/kg; format: functional, Canis lupus familiaris, Urine; in short: as §2
Canis familiaris [10] = test: The diuretic activity of compound was measured after oral administration in conscious water loaded dogs at 5 mg/kg after 7h; Micro equiv of Na+/kg; format: functional, Canis lupus familiaris, Urine; in short: as §2

Row | SMILES | Oral diuretic activity (Mus musculus [1]) | Oral diuretic activity (Canis familiaris [2]) | Oral diuretic activity (Mus musculus [3]) | further results
1 | Cc1cccc(-c2noc3c(Cl)c(OCC(=O)O)ccc23)c1C | 0.02 m equiv [Na+] 5hr-1kg-1 | 219.9 u equiv of [Na+] kg-1 hr-1 | – | –
2 | Cc1ccc(-c2noc3c(Cl)c(OCC(=O)O)ccc23)o1 | 1.5 m equiv [Na+] 5hr-1kg-1 | 37.4 u equiv of [Na+] kg-1 hr-1 | 0.3 m equiv [Na+] 5hr-1kg-1 | –
3 | O=C(O)COc1ccc2c(-c3ccc(O)cc3F)noc2c1Cl | 0.6 m equiv [Na+] 5hr-1kg-1 | 43.5 u equiv of [Na+] kg-1 hr-1 | 0.5 m equiv [Na+] 5hr-1kg-1 | –
4 | O=C(O)COc1ccc2c(-c3ccc(Cl)c(Cl)c3)noc2c1Cl | 0.1 m equiv [Na+] 5hr-1kg-1 | 101.6 u equiv of [Na+] kg-1 hr-1 | 0.6 m equiv [Na+] 5hr-1kg-1 | –
5 | O=C(O)COc1ccc2c(-c3ccc(Cl)cc3)noc2c1Cl | 0.5 m equiv [Na+] 5hr-1kg-1 | 41.2 u equiv of [Na+] kg-1 hr-1 | 0.5 m equiv [Na+] 5hr-1kg-1 | –
6 | O=C(O)COc1c(Cl)cc2c(-c3ccccc3F)noc2c1Cl | 0.41 m equiv [Na+] 5hr-1kg-1 | 85.7 u equiv of [Na+] kg-1 hr-1 | – | –
7 | CCOC(=O)COc1ccc2c(-c3ccccc3F)noc2c1Cl | 1.48 m equiv [Na+] 5hr-1kg-1 | 39.1 u equiv of [Na+] kg-1 hr-1 | – | –
8 | O=C(O)COc1ccc2c(-c3cccs3)noc2c1Cl | 1 m equiv [Na+] 5hr-1kg-1 | 77.5 u equiv of [Na+] kg-1 hr-1 | 0.4 m equiv [Na+] 5hr-1kg-1 | –
9 | O=C(O)COc1cc(Cl)c2c(-c3ccccc3F)noc2c1 | 1.16 m equiv [Na+] 5hr-1kg-1 | 82.1 u equiv of [Na+] kg-1 hr-1 | 1.59 m equiv [Na+] 5hr-1kg-1 | –
10 | O=C(O)COc1ccc2c(-c3ccc4ccccc4c3)noc2c1Cl | 1.1 m equiv [Na+] 5hr-1kg-1 | 53.3 u equiv of [Na+] kg-1 hr-1 | 1.2 m equiv [Na+] 5hr-1kg-1 | –
11 | Cc1ccccc1-c1noc2c(Cl)c(OCC(=O)O)ccc12 | 1.76 m equiv [Na+] 5hr-1kg-1 | 66.9 u equiv of [Na+] kg-1 hr-1 | 0.02 m equiv [Na+] 5hr-1kg-1 | –
12 | O=C(O)COc1ccc2c(-c3ccccc3F)noc2c1 | 2.89 m equiv [Na+] 5hr-1kg-1 | 33.6 u equiv of [Na+] kg-1 hr-1 | – | –
13 | O=C(O)COc1ccc(-c2noc3ccccc23)c(Cl)c1Cl | 1.49 m equiv [Na+] 5hr-1kg-1 | 81.6 u equiv of [Na+] kg-1 hr-1 | 0.33 m equiv [Na+] 5hr-1kg-1 | –
14 | O=C(O)CSc1ccc2c(-c3ccccc3F)noc2c1Cl | 4.67 m equiv [Na+] 5hr-1kg-1 | 328.4 u equiv of [Na+] kg-1 hr-1 | 1.37 m equiv [Na+] 5hr-1kg-1 | –
15 | O=C(O)COc1cc2onc(-c3ccccc3F)c2cc1Cl | 0.2 m equiv [Na+] 5hr-1kg-1 | 49.8 u equiv of [Na+] kg-1 hr-1 | 0.6 m equiv [Na+] 5hr-1kg-1 | –
16 | O=C(O)COc1ccc2c(-c3ccccn3)noc2c1Cl | 1 m equiv [Na+] 5hr-1kg-1 | 61.2 u equiv of [Na+] kg-1 hr-1 | 0.5 m equiv [Na+] 5hr-1kg-1 | –
17 | O=C(O)COc1ccc2c(-c3ccccc3F)noc2c1I | 3.41 m equiv [Na+] 5hr-1kg-1 | 617.3 u equiv of [Na+] kg-1 hr-1 | 0.07 m equiv [Na+] 5hr-1kg-1 | –
18 | O=C(O)COc1ccc2c(-c3ccc(F)cc3)noc2c1Cl | 0.4 m equiv [Na+] 5hr-1kg-1 | 178.7 u equiv of [Na+] kg-1 hr-1 | 0.4 m equiv [Na+] 5hr-1kg-1 | –

Row | SMILES | Oral diuretic activity (Mus musculus [1]) | Oral diuretic activity (Canis familiaris [2]) | Oral diuretic activity (Mus musculus [3]) | further results
19 | O=C(O)COc1ccc2c(-c3ccc(Cl)cc3F)noc2c1Cl | 1.4 m equiv [Na+] 5hr-1kg-1 | 156.2 u equiv of [Na+] kg-1 hr-1 | 1.8 m equiv [Na+] 5hr-1kg-1 | –
20 | O=C(O)COc1cc2onc(-c3ccccc3F)c2cc1Br | 0.28 m equiv [Na+] 5hr-1kg-1 | – | 0.47 m equiv [Na+] 5hr-1kg-1 | –
21 | O=C(O)COc1ccc2c(-c3cccc(F)c3F)noc2c1Cl | 5.8 m equiv [Na+] 5hr-1kg-1 | 80 u equiv of [Na+] kg-1 hr-1 | – | –
22 | O=C(O)COc1ccc2c(-c3ccco3)noc2c1Cl | 0.6 m equiv [Na+] 5hr-1kg-1 | 199 u equiv of [Na+] kg-1 hr-1 | – | –
23 | O=C(O)COc1ccc2c(-c3ccccc3F)noc2c1Cl | 10 m equiv [Na+] 5hr-1kg-1 | 1267.5 u equiv of [Na+] kg-1 hr-1 | 3.5 m equiv [Na+] 5hr-1kg-1 | Oral diuretic activity (Canis familiaris [4]): 458.2 u equiv of [Na+] kg-1; Oral diuretic activity (Canis familiaris [5]): 503.7 u equiv of [Na+] kg-1; Oral diuretic activity (Canis familiaris [6]): 241.7 u equiv of [Na+] kg-1; Oral diuretic activity (Canis familiaris [7]): 48.6 u equiv of [Na+] kg-1; Oral diuretic activity (Canis familiaris [8]): 727 u equiv of [Na+] kg-1; Oral diuretic activity (Canis familiaris [9]): 499.4 u equiv of [Na+] kg-1; Oral diuretic activity (Canis familiaris [10]): 146.2 u equiv of [Na+] kg-1
24 | O=C(O)COc1ccc2c(-c3ccccc3Cl)noc2c1Cl | 9.1 m equiv [Na+] 5hr-1kg-1 | 48.2 u equiv of [Na+] kg-1 hr-1 | 0.6 m equiv [Na+] 5hr-1kg-1 | –
25 | O=C(O)COc1ccc2c(-c3ccoc3)noc2c1Cl | 2.1 m equiv [Na+] 5hr-1kg-1 | 293 u equiv of [Na+] kg-1 hr-1 | 0.6 m equiv [Na+] 5hr-1kg-1 | –
26 | O=C(O)COc1ccc2c(-c3cc(F)ccc3F)noc2c1Cl | 8.3 m equiv [Na+] 5hr-1kg-1 | 926.2 u equiv of [Na+] kg-1 hr-1 | 2.2 m equiv [Na+] 5hr-1kg-1 | –
27 | Cc1ccc(-c2noc3c(Cl)c(OCC(=O)O)ccc23)cc1 | 0.6 m equiv [Na+] 5hr-1kg-1 | 29.3 u equiv of [Na+] kg-1 hr-1 | 0.8 m equiv [Na+] 5hr-1kg-1 | –
28 | Cc1ccc(-c2noc3c(Cl)c(OCC(=O)O)ccc23)s1 | 0.5 m equiv [Na+] 5hr-1kg-1 | 122.4 u equiv of [Na+] kg-1 hr-1 | – | –
29 | O=C(O)COc1ccc2c(-c3ccc(F)cc3F)noc2c1Cl | 0.9 m equiv [Na+] 5hr-1kg-1 | 41.7 u equiv of [Na+] kg-1 hr-1 | 0.7 m equiv [Na+] 5hr-1kg-1 | –
30 | O=C(O)COc1ccc2c(-c3cccc(F)c3)noc2c1Cl | 0.81 m equiv [Na+] 5hr-1kg-1 | 50.6 u equiv of [Na+] kg-1 hr-1 | 0.75 m equiv [Na+] 5hr-1kg-1 | –
31 | Cc1ccsc1-c1noc2c(Cl)c(OCC(=O)O)ccc12 | 0.7 m equiv [Na+] 5hr-1kg-1 | 97.7 u equiv of [Na+] kg-1 hr-1 | – | –
32 | O=C(O)COc1c(Cl)c(Cl)c2c(-c3ccccc3F)noc2c1Cl | 1.65 m equiv [Na+] 5hr-1kg-1 | 109 u equiv of [Na+] kg-1 hr-1 | 0.53 m equiv [Na+] 5hr-1kg-1 | –
33 | O=C(O)COc1ccc2c(-c3ccccc3)noc2c1Cl | 1.7 m equiv [Na+] 5hr-1kg-1 | 47.5 u equiv of [Na+] kg-1 hr-1 | 0.8 m equiv [Na+] 5hr-1kg-1 | –
34 | O=C(O)COc1ccc2c(-c3c(F)cccc3F)noc2c1Cl | 10.4 m equiv [Na+] 5hr-1kg-1 | 1081.4 u equiv of [Na+] kg-1 hr-1 | 5.3 m equiv [Na+] 5hr-1kg-1 | Oral diuretic activity (Canis familiaris [4]): 397 u equiv of [Na+] kg-1; Oral diuretic activity (Canis familiaris [5]): 431.8 u equiv of [Na+] kg-1; Oral diuretic activity (Canis familiaris [6]): 342.6 u equiv of [Na+] kg-1; Oral diuretic activity (Canis familiaris [7]): 108.4 u equiv of [Na+] kg-1; Oral diuretic activity (Canis familiaris [8]): 257.2 u equiv of [Na+] kg-1; Oral diuretic activity (Canis familiaris [9]): 98.9 u equiv of [Na+] kg-1; Oral diuretic activity (Canis familiaris [10]): 190 u equiv of [Na+] kg-1
35 | O=C(O)COc1ccc2c(-c3ccccc3F)noc2c1Br [BROCRINAT] | 11.53 m equiv [Na+] 5hr-1kg-1 | 1970.7 u equiv of [Na+] kg-1 hr-1 | 1.02 m equiv [Na+] 5hr-1kg-1 | Oral diuretic activity (Canis familiaris [4]): 503.3 u equiv of [Na+] kg-1; Oral diuretic activity (Canis familiaris [5]): 869 u equiv of [Na+] kg-1; Oral diuretic activity (Canis familiaris [7]): 106.8 u equiv of [Na+] kg-1; Oral diuretic activity (Canis familiaris [8]): 1182.6 u equiv of [Na+] kg-1; Oral diuretic activity (Canis familiaris [9]): 1083 u equiv of [Na+] kg-1
36 | O=C(O)COc1ccc(C(=O)c2cccs2)c(Cl)c1Cl [TICRYNAFEN] | 3.31 m equiv [Na+] 5hr-1kg-1 | 302.3 u equiv of [Na+] kg-1 hr-1 | 1.11 m equiv [Na+] 5hr-1kg-1 | Oral diuretic activity (Canis familiaris [4]): 36.5 u equiv of [Na+] kg-1; Oral diuretic activity (Canis familiaris [5]): 77.4 u equiv of [Na+] kg-1; Oral diuretic activity (Canis familiaris [7]): 127.5 u equiv of [Na+] kg-1; Oral diuretic activity (Canis familiaris [10]): 21.2 u equiv of [Na+] kg-1
